≈ marks a conversion by molar mass, not a printed value.
Key:
[1] = Antineuroinflammatory activity in LPS-stimulated rat neonatal microglia assessed as inhibition of PMA-induced TXB2 production preincubated 15 mins prior to PMA challenge measured after 70 mins; type: functional, cell-based
[2] = Antineuroinflammatory activity in LPS-stimulated rat neonatal microglia assessed as drug level causing 50% PMA-induced LDH release preincubated 15 mins prior to PMA challenge measured after 70 mins; type: functional
Procedure, shortened: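 Neonatal rat microglia (2 × 10^5/well) primed with E. coli LPS 0.3 ng/mL for 17 h at 35.9 °C, washed with HBSS, given compound (0.01–10 μM) or DMSO 15 min, then PMA 1 μM; LDH read spectrophotometrically after 70 min; LDH50 relative to Triton X-100 (0.1%) release; duplicates.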

[3] = Antineuroinflammatory activity in LPS-stimulated rat neonatal microglia assessed as inhibition of PMA-induced superoxide anion production preincubated 15 mins prior to PMA challenge measured after 70 mins; type: functional, cell-based
Plasmodium falciparum [4] = experiment: Antiplasmodial activity against chloroquine-sensitive Plasmodium falciparum D6 after 72 hrs by LDH assay; type: functional, organism-based
Vero [5] = experiment: Cytotoxicity against african green monkey Vero cells up to 4.6 ug/mL after 48 hrs by neutral red assay; type: cell-based; conditions: chlorocebus sabaeus
Procedure, shortened: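 Vero cells were seeded at 25,000 cells/well and incubated for 24 h, then exposed to serially diluted samples for 48 h. Viable cells were counted by Neutral Red assay, with doxorubicin as positive control. IC50 was taken from dose-response curves.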

[6] = system: Mycobacterium tuberculosis; experiment: Antimycobacterial activity against Mycobacterium tuberculosis H37Rv; type: functional, organism-based
[7] = system: Mycobacterium intracellulare; experiment: Antimycobacterial activity against Mycobacterium intracellular ATCC 23068; type: functional, organism-based
Procedure, shortened: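 Modified Franzblau method; samples serially diluted in 20% DMSO/saline, tested in duplicate; inoculum set by OD630; fluorescence read at 544ex/590em before and after incubation; ciprofloxacin drug control.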

Candida albicans = experiment: Antifungal activity against Candida albicans ATCC 90028; type: functional, organism-based
Procedure, shortened: (§1)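 Broth microdilution per modified CLSI method; samples serially diluted in 20% DMSO/saline, tested in duplicate; inocula set by OD630 of suspensions in incubation broth; growth read at 630 nm before and after incubation; amphotericin B drug control.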

Cryptococcus neoformans = experiment: Antifungal activity against Cryptococcus neoformans ATCC 90113; type: functional, organism-based; procedure, shortened: as §1
Plasmodium falciparum [8] = experiment: Antiplasmodial activity against chloroquine-resistant Plasmodium falciparum W2 after 72 hrs by LDH assay; type: functional, organism-based
Vero [9] = experiment: Cytotoxicity against african green monkey Vero cells after 48 hrs by neutral red assay; type: cell-based; conditions: chlorocebus sabaeus
Procedure, shortened: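 Vero cells seeded at 25,000/well and grown 24 h, then exposed to serially diluted samples for 48 h. Viable cells measured by neutral red assay, with doxorubicin as positive control. IC50 taken from dose-response curves.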

[10] = Plasmodium falciparum, D6, 72 h, read-out: IC50
[11] = Plasmodium falciparum, W2, 72 h, read-out: IC50

SMILES	IC50 [1]	Activity [2]	IC50 [3]	IC50 (Plasmodium falciparum [4])	Activity (Vero [5])	MIC [6]	IC50 [7]	IC50 (Candida albicans)	IC50 (Cryptococcus neoformans)	IC50 (Plasmodium falciparum [8])	IC50 (Plasmodium falciparum [4]; [10])	IC50 (Plasmodium falciparum [8]; [11])	IC50 (Vero [9])
O=CC1=C[C@@]2(O)CC/C=C\CCCCN3CC[C@@H]1[C@]1(C[C@@H]4/C=C\CCCCN4[C@H]12)C3 [IRCINAL]	0.33 µM	4.6 µM	> 10 µM										
O=C1CC[C@H]2C[C@]34CN5CCCC/C=C\CC[C@](O)(C=C(c6nccc7c6[nH]c6c(O)cccc67)[C@@H]3CC5)[C@@H]4N2CC/C1=C/c1ccc(Br)cc1				Not Active	Non-toxic	> 64 µg/mL	> 20 µg/mL	> 20 µg/mL	> 20 µg/mL	Not Active			
O=C1CCCN2[C@@H](CC1)C[C@]13CN4CCCC/C=C\CC[C@](O)(C=C(c5nccc6c5[nH]c5c(O)cccc56)C1CC4)[C@H]23 (some centres not stated) [MANZAMINE F]								15 µg/mL (≈ 25.8 µM)					
CC[C@@]1(O)CCCN2[C@@H](CC1)C[C@]13CN4CCCC/C=C\CC[C@](O)(C=C(c5nccc6c5[nH]c5c(O)cccc56)[C@@H]1CC4)[C@H]23					Non-toxic	1.9 µg/mL (≈ 3.11 µM)	0.25 µg/mL (≈ 0.409 µM)	2.5 µg/mL (≈ 4.09 µM)	6 µg/mL (≈ 9.82 µM)		0.077 µg/mL (≈ 0.126 µM)		
O=C1CC[C@H]2C[C@]34CN5CCCC/C=C\CC[C@](O)(C=C(c6nccc7c6[nH]c6c(O)cccc67)[C@@H]3CC5)[C@@H]4N2CC/C1=C/c1ccc(F)cc1				Not Active	Non-toxic		> 20 µg/mL	> 20 µg/mL	> 20 µg/mL	Not Active			
[O-][N+]12CCCC/C=C\CC[C@]3(O)C=C(c4nccc5c4[nH]c4ccccc45)[C@H](CC1)[C@]1(C[C@@H]4/C=C\CCCC[N@+]4([O-])[C@H]13)C2					Non-toxic		10 µg/mL (≈ 17.2 µM)	> 20 µg/mL	> 20 µg/mL				
O=C1CC[C@H]2C[C@]34CN5CCCC/C=C\CC[C@](O)(C=C(c6nccc7c6[nH]c6c(O)cccc67)[C@@H]3CC5)[C@@H]4N2CC/C1=C/c1c(Cl)cccc1Cl				Not Active	Non-toxic	> 64 µg/mL	> 20 µg/mL	> 20 µg/mL	> 20 µg/mL	Not Active			
CC(=O)Oc1cccc2c1[nH]c1c(C3=C/C4=C/C/C=C\CCCCN5CC[C@@H]3[C@]3(C[C@@H]6/C=C\CCCCN6[C@@H]43)C5)nccc12						> 64 µg/mL	10 µg/mL (≈ 17 µM)	> 20 µg/mL	> 20 µg/mL		2.5 µg/mL (≈ 4.25 µM)	3.8 µg/mL (≈ 6.45 µM)	
COc1ccc(/C=C2/CCN3[C@@H](CCC2=O)C[C@]24CN5CCCC/C=C\CC[C@](O)(C=C(c6nccc7c6[nH]c6c(O)cccc67)[C@@H]2CC5)[C@H]34)cc1				Not Active	Non-toxic	> 64 µg/mL	> 20 µg/mL	> 20 µg/mL	> 20 µg/mL	Not Active			
CC(C)CCn1c2ccccc2c2ccnc(C3=C[C@@]4(O)CC/C=C\CCCCN5CC[C@@H]3[C@]3(C[C@@H]6/C=C\CCCCN6[C@H]34)C5)c21 [9-N-ISOPENTYLMANZAMINE A]	3.2 µM	>10 µM	3.2 µM		Non-toxic	128 µg/mL (≈ 207 µM)	6.5 µg/mL (≈ 10.5 µM)	> 20 µg/mL	> 20 µg/mL		2.3 µg/mL (≈ 3.72 µM)	3.8 µg/mL (≈ 6.14 µM)	
CC(=O)Oc1cccc2c1[nH]c1c(C3=C[C@@]4(O)CC/C=C\CCCCN5CC[C@@H]3[C@]3(C[C@@H]6/C=C\CCCCN6[C@H]34)C5)nccc12 [8-ACETOXYMANZAMINE A]											0.029 µg/mL (≈ 0.0478 µM)		670 µg/mL (≈ 1100 µM)
CCCCCCCCCCCCn1c2ccccc2c2ccnc(C3=C[C@@]4(O)CC/C=C\CCCCN5CC[C@@H]3[C@]3(C[C@@H]6/C=C\CCCCN6[C@H]34)C5)c21				Not Active	Non-toxic		> 20 µg/mL	> 20 µg/mL	> 20 µg/mL	Not Active			
Oc1cccc2c1[nH]c1c(C3=C[C@@]4(O)CC/C=C\CCCCN5CC[C@@H]3[C@]3(C[C@@H]6CC[C@H](O)CCCN6[C@H]34)C5)nccc12				Not Active	Non-toxic	1.7 µg/mL (≈ 2.92 µM)	1.5 µg/mL (≈ 2.57 µM)	15 µg/mL (≈ 25.7 µM)	10 µg/mL (≈ 17.2 µM)	Not Active			

From ChEMBL document CHEMBL1157729, “Structure-activity relationship and mechanism of action studies of manzamine analogues for the control of neuroinflammation and cerebral infections” (J Med Chem, 2010)
